ChEMBL document CHEMBL1123757, “Selective thromboxane synthetase inhibitors and antihypertensive agents. New derivatives of 4-hydrazino-5H-pyridazino[4,5-b]indole, 4-hydrazinopyridazino[4,5-a]indole, and related compounds” (J Med Chem, 1987)

Tests used:
Rattus norvegicus [1] = experiment: Antihypertensive activity in spontaneously hypertensive rats (SHR) measured by percentage fall in arterial pressure (AP) at 25 mg/kg administered perorally at 3 h; type: functional, Artery; settings: route oral
Method in brief: (§1)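 Oral dosing at 2.5 mL/kg to unanesthetized male and female Okamoto-strain SHR (8 weeks old, 300–350 g, systolic pressure ≥190 mmHg, heart rate 400–650 beats/min), five per dose. Vehicle was normal saline or saline with 0.2% (carboxymethyl)cellulose and 1.0% Tween 80. AP measured on the tail by mechanical transduction at set times; expressed as percentage fall from control.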

Rattus norvegicus [2] = experiment: Antihypertensive activity in spontaneously hypertensive rats (SHR) measured by percentage fall in arterial pressure (AP) at 25 mg/kg administered perorally at 5 h; type: functional, Artery; settings: route oral; method in brief: as §1
Rattus norvegicus [3] = experiment: Antihypertensive activity in spontaneously hypertensive rats (SHR) measured by percentage fall in arterial pressure (AP) at 5 mg/kg administered intraperitoneally at 1 h; type: functional, Artery; settings: route intraperitoneal
Method in brief: (§2)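 Unanesthetized Okamoto-strain SHR, male and female, 8 weeks old, 300–350 g, systolic pressure ≥190 mmHg, heart rate 400–650 beats/min; five animals per dose. Given ip at 2.5 mL/kg, dissolved or suspended in normal saline or saline with 0.2% (carboxymethyl)cellulose and 1.0% Tween 80. Tail AP and CR recorded by mechanical transduction at set times; reported as percentage fall from control.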

Rattus norvegicus [4] = experiment: Antihypertensive activity in spontaneously hypertensive rats (SHR) measured by percentage fall in arterial pressure (AP) at 5 mg/kg administered intraperitoneally at 24 h; type: functional, Artery; settings: route intraperitoneal; method in brief: as §2
Rattus norvegicus [5] = experiment: Antihypertensive activity in spontaneously hypertensive rats (SHR) measured by percentage fall in arterial pressure (AP) at 5 mg/kg administered intraperitoneally at 5 h; type: functional, Artery; settings: route intraperitoneal; method in brief: as §2
Rattus norvegicus [6] = experiment: Antihypertensive activity in spontaneously hypertensive rats (SHR) measured by percentage fall in arterial pressure (AP) at 25 mg/kg administered intraperitoneally at 5 h; type: functional, Artery; settings: route intraperitoneal; method in brief: as §2
Rattus norvegicus [7] = experiment: Antihypertensive activity in spontaneously hypertensive rats (SHR) measured by percentage fall in arterial pressure (AP) at 25 mg/kg administered perorally at 1 h; type: functional, Artery; settings: route oral; method in brief: as §1
Rattus norvegicus [8] = experiment: Antihypertensive activity in spontaneously hypertensive rats (SHR) measured by percentage fall in cardiac rhythm (CR) at 1 mg/kg administered intraperitoneally at 3 h; type: functional, Heart; settings: route intraperitoneal; method in brief: as §2
Rattus norvegicus [9] = experiment: Antihypertensive activity in spontaneously hypertensive rats (SHR) measured by percentage fall in cardiac rhythm (CR) at 1 mg/kg administered intraperitoneally at 5 h; type: functional, Heart; settings: route intraperitoneal; method in brief: as §2
Rattus norvegicus [10] = experiment: Antihypertensive activity in spontaneously hypertensive rats (SHR) measured by percentage fall in cardiac rhythm (CR) at 25 mg/kg administered intraperitoneally at 1 h; type: functional, Heart; settings: route intraperitoneal; method in brief: as §2
Rattus norvegicus [11] = experiment: Antihypertensive activity in spontaneously hypertensive rats (SHR) measured by percentage fall in cardiac rhythm (CR) at 25 mg/kg administered perorally at 3 h; type: functional, Heart; settings: route oral
Method in brief: (§3)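 Conscious SHR (Okamoto strain), 8 weeks old, male and female, 300–350 g, systolic BP ≥190 mmHg, CR 400–650 beats/min. Given ip or po at 2.5 mL/kg in normal saline or saline with 0.2% (carboxymethyl)cellulose and 1.0% Tween 80. Tail AP and CR recorded by mechanical transduction at 1, 3, 5 and 24 h, five animals per dose. Effect expressed as % fall versus control.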

Rattus norvegicus [12] = experiment: Antihypertensive activity in spontaneously hypertensive rats (SHR) measured by percentage fall in cardiac rhythm (CR) at 25 mg/kg administered perorally at 5 h; type: functional, Heart; settings: route oral; method in brief: as §3
Rattus norvegicus [13] = experiment: Antihypertensive activity in spontaneously hypertensive rats (SHR) measured by percentage fall in cardiac rhythm (CR) at 5 mg/kg administered intraperitoneally at 1 h; type: functional, Heart; settings: route intraperitoneal; method in brief: as §3
Rattus norvegicus [14] = experiment: Antihypertensive activity in spontaneously hypertensive rats (SHR) measured by percentage fall in cardiac rhythm (CR) at 5 mg/kg administered intraperitoneally at 24 h; type: functional, Heart; settings: route intraperitoneal; method in brief: as §3
Rattus norvegicus [15] = experiment: Antihypertensive activity in spontaneously hypertensive rats (SHR) measured by percentage fall in cardiac rhythm (CR) at 5 mg/kg administered intraperitoneally at 3 h; type: functional, Heart; settings: route intraperitoneal; method in brief: as §3
Rattus norvegicus [16] = experiment: Antihypertensive activity in spontaneously hypertensive rats (SHR) measured by percentage fall in cardiac rhythm (CR) at 5 mg/kg administered intraperitoneally at 5 h; type: functional, Heart; settings: route intraperitoneal; method in brief: as §3
Rattus norvegicus [17] = experiment: Antihypertensive activity in spontaneously hypertensive rats (SHR) measured by percentage fall in cardiac rhythm (CR) at 1 mg/kg administered intraperitoneally at 1 h; type: functional, Heart; settings: route intraperitoneal; method in brief: as §2
Rattus norvegicus [18] = experiment: Antihypertensive activity in spontaneously hypertensive rats (SHR) measured by percentage fall in cardiac rhythm (CR) at 25 mg/kg administered intraperitoneally at 24 h; type: functional, Heart; settings: route intraperitoneal; method in brief: as §2
Rattus norvegicus [19] = experiment: Antihypertensive activity in spontaneously hypertensive rats (SHR) measured by percentage fall in cardiac rhythm (CR) at 25 mg/kg administered intraperitoneally at 3 h; type: functional, Heart; settings: route intraperitoneal; method in brief: as §2
Rattus norvegicus [20] = experiment: Antihypertensive activity in spontaneously hypertensive rats (SHR) measured by percentage fall in cardiac rhythm (CR) at 25 mg/kg administered intraperitoneally at 5 h; type: functional, Heart; settings: route intraperitoneal; method in brief: as §3
Rattus norvegicus [21] = experiment: Antihypertensive activity in spontaneously hypertensive rats (SHR) measured by percentage fall in cardiac rhythm (CR) at 25 mg/kg administered perorally at 1 h; type: functional, Heart; settings: route oral; method in brief: as §3
Rattus norvegicus [22] = experiment: Antihypertensive activity in spontaneously hypertensive rats (SHR) measured by percentage fall in arterial pressure (AP) at 1 mg/kg administered intraperitoneally at 3 h; type: functional, Artery; settings: route intraperitoneal; method in brief: as §2
Rattus norvegicus [23] = experiment: Antihypertensive activity in spontaneously hypertensive rats (SHR) measured by percentage fall in arterial pressure (AP) at 25 mg/kg administered intraperitoneally at 1 h; type: functional, Artery; settings: route intraperitoneal; method in brief: as §2
Rattus norvegicus [24] = experiment: Antihypertensive activity in spontaneously hypertensive rats (SHR) measured by percentage fall in arterial pressure (AP) at 25 mg/kg administered intraperitoneally at 24 h; type: functional, Artery; settings: route intraperitoneal; method in brief: as §2
Rattus norvegicus [25] = experiment: Antihypertensive activity in spontaneously hypertensive rats (SHR) measured by percentage fall in arterial pressure (AP) at 25 mg/kg administered intraperitoneally at 3 h; type: functional, Artery; settings: route intraperitoneal; method in brief: as §2
Rattus norvegicus [26] = experiment: Antihypertensive activity in spontaneously hypertensive rats (SHR) measured by percentage fall in arterial pressure (AP) at 5 mg/kg administered intraperitoneally at 3 h; type: functional, Artery; settings: route intraperitoneal; method in brief: as §2
Cavia porcellus [27] = experiment: Effect on thromboxane synthetase activity on ex vivo platelet aggregation induced by PGE-2 at 50 mg/kg expressed as percent increase; type: functional
Method in brief: (§4)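 Fasted male or female guinea pigs (250–300 g, five per group) dosed orally in normal saline or saline with 0.2% (carboxymethyl)cellulose/1.0% Tween 80; controls given vehicle. Under ether, cardiac blood collected into 3.8% citrate. PRP adjusted to […] and aggregation induced by ADP (second wave) or AA, read by absorbance aggregometry. PGE2 and TXB2 measured by RIA.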

Cavia porcellus [28] = experiment: Effect on thromboxane synthetase activity on ex vivo platelet aggregation induced by PGE-2 at 100 mg/kg expressed as percent increase; type: functional; method in brief: as §4
[29] = Effect on thromboxane synthetase activity on in vitro platelet aggregation induced by AA at 10e -5 M expressed as percent increase in PGE-2; type: functional, Homo sapiens
Method in brief: (§5)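 Human citrated PRP adjusted to 200 000 […], compound at 10^-5 M final in saline/10% ethylene glycol, incubated at 37 °C. Aggregation induced with arachidonic acid 0.6 mM and read by Born absorbance aggregometry. PGE2 and TXB2 in the aggregated samples measured by radioimmunoassay. n = 5.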

[30] = Effect on PGI-2 release from rat aortic tissue at a final concentration of 10e -4 for an incubation time of 10 minutes; type: functional
Method in brief: (§6)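 Female Wistar rats (200–220 g) received heparin 200 IU/kg ip and were killed 10 min later. Aortic pieces of about 25 mm² were washed in ice-cold oxygenated Krebs–Henseleit buffer, then incubated in 1 mL buffer at 37 °C. Compound at 10^-4 M final was added 10 min before tissue transfer. PGI2 release was read as antiaggregatory activity of the incubate on ADP (2×10^-6 M)-induced human PRP aggregation and by 6-keto-PGF1α RIA. n = 4.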

[31] = Effect on PGI-2 release from rat aortic tissue at a final concentration of 10e -4 for an incubation time of 25 minutes; type: functional; method in brief: as §6
[32] = Effect on PGI-2 release from rat aortic tissue at a final concentration of 10e -4 for an incubation time of 30 minutes; type: functional; method in brief: as §6
[33] = Effect on PGI-2 release from rat aortic tissue at a final concentration of 10e -4 for an incubation time of 35 minutes; type: functional; method in brief: as §6
[34] = molecular target: T1, Thromboxane-A synthase (Homo sapiens) (UniProt P24557); experiment: Effect on thromboxane synthetase activity on ex vivo platelet aggregation induced by TXB2 at 100 mg/kg expressed as percent increase; type: functional, organism-based; parameters: dose 100 mg/kg; settings: Cavia porcellus; method in brief: as §4
T1 sequence (whole entry): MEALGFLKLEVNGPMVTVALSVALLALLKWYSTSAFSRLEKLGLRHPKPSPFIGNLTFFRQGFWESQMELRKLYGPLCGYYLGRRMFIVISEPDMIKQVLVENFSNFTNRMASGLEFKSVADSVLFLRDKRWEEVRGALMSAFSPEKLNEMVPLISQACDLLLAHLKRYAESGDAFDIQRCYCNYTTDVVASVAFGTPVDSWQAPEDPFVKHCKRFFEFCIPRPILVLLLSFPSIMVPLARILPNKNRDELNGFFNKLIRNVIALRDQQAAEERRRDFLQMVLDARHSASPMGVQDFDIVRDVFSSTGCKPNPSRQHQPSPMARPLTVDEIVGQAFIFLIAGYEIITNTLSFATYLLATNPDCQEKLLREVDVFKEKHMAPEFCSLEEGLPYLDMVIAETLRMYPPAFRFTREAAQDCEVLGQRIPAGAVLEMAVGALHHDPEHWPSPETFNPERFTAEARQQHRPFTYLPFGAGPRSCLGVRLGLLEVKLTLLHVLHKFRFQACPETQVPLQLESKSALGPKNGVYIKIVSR

[35] = molecular target: T1, Thromboxane-A synthase (Homo sapiens); experiment: Effect on thromboxane synthetase activity on ex vivo platelet aggregation induced by TXB2 at 50 mg/kg expressed as percent increase; type: functional, organism-based; parameters: dose 50 mg/kg; settings: Cavia porcellus; method in brief: as §4
[36] = molecular target: T1, Thromboxane-A synthase (Homo sapiens); experiment: Effect on thromboxane synthetase activity on in vitro platelet aggregation induced by AA at 10e -5 M expressed as percent […] in TXB2; type: functional; method in brief: as §5

Br.Br.NNc1[nH]ncc2c3cc(O)ccc3nc1-2
Decrease in AP (Rattus norvegicus [1]): 27% | Decrease in AP (Rattus norvegicus [2]): 8% | Decrease in AP (Rattus norvegicus [3]): 27% | Decrease in AP (Rattus norvegicus [4]): 6% | Decrease in AP (Rattus norvegicus [5]): 10% | Decrease in AP (Rattus norvegicus [6]): 63% | Decrease in AP (Rattus norvegicus [7]): 29% | Decrease in CR (Rattus norvegicus [8]): 13% | Decrease in CR (Rattus norvegicus [9]): 19% | Decrease in CR (Rattus norvegicus [10]): 19% | Decrease in CR (Rattus norvegicus [11]): 24% | Decrease in CR (Rattus norvegicus [12]): 8% | Decrease in CR (Rattus norvegicus [13]): 64% | Decrease in CR (Rattus norvegicus [14]): 28% | Decrease in CR (Rattus norvegicus [15]): 30% | Decrease in CR (Rattus norvegicus [16]): 24% | Decrease in CR (Rattus norvegicus [17]): 22% | Decrease in CR (Rattus norvegicus [18]): 18% | Decrease in CR (Rattus norvegicus [19]): 16% | Decrease in CR (Rattus norvegicus [20]): 44% | Decrease in CR (Rattus norvegicus [21]): 17% | Decrease in AP (Rattus norvegicus [22]): -6% | Decrease in AP (Rattus norvegicus [23]): 70% | Decrease in AP (Rattus norvegicus [24]): 28% | Decrease in AP (Rattus norvegicus [25]): 67% | Decrease in AP (Rattus norvegicus [26]): 16%

CC(=O)Oc1ccccc1C(=O)O [ASPIRIN]
Increase (Cavia porcellus [27]): 0% | Increase (Cavia porcellus [28]): 0% | Increase [29]: 0% | Inhibition [30]: 80% | Inhibition [31]: 80% | Inhibition [32]: 80% | Inhibition [33]: 80% | inhibition [34]: 100% | inhibition [35]: 100% | inhibition [36]: 100%
